# Results taken from ChEMBL document CHEMBL1126035, “Selective beta 3-adrenergic agonists of brown adipose tissue and thermogenesis. 1. [4-[2-[(2-Hydroxy-3-phenoxypropyl)amino]ethoxy]phenoxy]acetates” (1992).
# Active and inactive are the calls of the source. The calls are words filed in the database; no cut-off is given here.
# Assays:
# [1] = Ratio of the dose (D500,peroral administration) elevating the rat heart rate to 500 bpm to the GDP ED50.; format: functional
# How it was run: (§1)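 Rats held at 29 °C for 2 weeks, groups of six dosed (sc or po) at the BAT GDP ED50, then at rising multiples of it. Heart rate read 15–30 min after dosing until ≥500 bpm, giving D500; vehicle control group of six. Index = D500 divided by GDP-binding ED50 from cold-adapted rats.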
# [2] = target: Beta-3 adrenergic receptor (Rattus norvegicus) (UniProt P26255); assay: Inhibition of beta-3 adrenergic receptor GDP binding in rat brown adipose tissue on oral administration relative to isoprenaline; format: tissue-based
# Chain of Beta-3 adrenergic receptor (Rattus norvegicus) (P26255 whole entry): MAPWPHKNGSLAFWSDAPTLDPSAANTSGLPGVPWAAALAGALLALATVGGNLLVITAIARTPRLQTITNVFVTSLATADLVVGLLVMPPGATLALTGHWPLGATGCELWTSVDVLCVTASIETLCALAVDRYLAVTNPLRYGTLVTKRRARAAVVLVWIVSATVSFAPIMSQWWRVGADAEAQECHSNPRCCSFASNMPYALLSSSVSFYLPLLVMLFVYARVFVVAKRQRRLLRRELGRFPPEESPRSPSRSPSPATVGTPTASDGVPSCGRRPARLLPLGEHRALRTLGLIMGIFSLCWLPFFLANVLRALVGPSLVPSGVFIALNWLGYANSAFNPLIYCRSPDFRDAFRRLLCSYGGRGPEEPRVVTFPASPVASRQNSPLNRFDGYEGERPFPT
# How it was run: (§2)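 Rats cold-adapted at 4 °C for 4 days, then kept at 23 °C for 2 days; next day dosed sc or po in 0.45% aqueous NaCl/0.25% w/v Polysorbate 80, 0.1–10 mg kg-1, n=6 per group. Interscapular BAT taken 1 h later, mitochondria by differential centrifugation, GDP binding measured. Expressed relative to isoprenaline sulfate 1 mg kg-1; ED50 by linear regression.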
# [3] = Ratio of the dose (D500,subcutaneous administration) elevating the rat heart rate to 500 bpm to the GDP ED50; format: functional; how it was run: as §1
# [4] = target: Beta-3 adrenergic receptor (Rattus norvegicus) (UniProt P26255); assay: Dose necessary to produce 50% of the isoprenaline effect to inhibit GDP binding to beta-3 adrenergic receptor in brown adipose tissue(BAT mitochondria) of rats after subcutaneous administration; not active; how it was run: as §2
Structure (SMILES),ED50 [2],ED50 [4],SI [1],SI [3]
COC(=O)c1ccc(CC(C)NCC(O)c2ccccc2)cc1 (centres undefined),0.94 mg/kg,–,> 10,–
CC(C)OC(=O)COc1ccc(OCCNCC(O)COc2ccccc2)cc1 (centres undefined),–,–,> 10,–
COC(=O)COc1cccc(OCCNCC(O)COc2ccccc2F)c1.Cl (centres undefined),–,–,> 10,–
CC(C)NC[C@H](O)COc1ccc(O)cc1 [PRENALTEROL],–,–,–,< 1
COC(=O)COc1ccc(CC(C)NCC(O)c2cccc(Cl)c2)cc1 (centres undefined),0.007 mg/kg,–,> 100,–
COC(=O)COc1ccc(OCC(C)NCC(O)COc2ccccc2)cc1.O (centres undefined),–,–,> 10,–
CCOC(=O)COc1ccc(OCCNCC(O)COc2ccccc2)cc1 (centres undefined),–,–,> 100,–

# More lines, main results first:
ED50 [2],ED50 [4],Structure (SMILES),SI [1],SI [3]
3.5 mg/kg,–,O=C(O)COc1ccc(OCCNCC(O)COc2ccccc2)cc1 (centres undefined),> 62,–
0.25 mg/kg,–,CC(C)(C)OC(=O)COc1ccc(OCCNCC(O)COc2ccccc2)cc1 (centres undefined),> 100,–
–,inactive,COC(=O)COc1ccc(C(=O)NCCNCC(O)COc2ccccc2)cc1 (centres undefined),–,–
0.078 mg/kg,–,COC(=O)COc1ccc(CCNCC(O)COc2ccccc2)cc1 (centres undefined),> 100,–
0.54 mg/kg,–,COC(=O)COc1ccc(OCCNCC(O)COc2ccccc2F)cc1.Cl (centres undefined),> 100,–
5.28 mg/kg,–,COC(=O)COc1cccc(OCCNCC(O)COc2ccccc2)c1 (centres undefined),> 10,–
0.45 mg/kg,–,Cl.O=C(O)COc1ccc(OCCNC[C@H](O)COc2ccccc2)cc1,> 22,–
0.12 mg/kg,–,COC(=O)COc1ccc(OCCNCC(O)COc2ccccc2)cc1 (centres undefined),> 100,–
